From ChEMBL document CHEMBL1142521 (J Med Chem, 2008)

Experiments:
[1] = Inhibition of Hedgehog pathway-dependent oxysterol-induced mouse C3 H10T1/2 cell differentiation assessed as alkaline phosphatase production after 72 hrs; type: functional, cell-based; conditions: C3H 10T1/2, 72 h
Summary of the method: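 Murine progenitor C3H10T1/2 cells were induced with oxysterol to differentiate into osteoblasts in culture, and Hh pathway inhibition was taken as the effect on this differentiation. The number of determinations is reported per value.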

[2] = system: Mus musculus; experiment: Volume of distribution in CD1 mouse at 5 mg/kg, po by LC-MS/MS analysis; type: ADME, organism-based; set-up: dose 5 mg/kg, route oral; conditions: in vivo
Summary of the method: (§1)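 Hydrochloride salt was dissolved in sterile water for injection containing 30% (w/w) 2-hydroxypropyl-β-cyclodextrin and given to CD-1 mice intravenously and orally. Plasma was sampled at selected time points, proteins were precipitated, and drug levels were quantified by LC-MS/MS.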

[3] = Oral bioavailability in CD1 mouse at 5 mg/kg by LC-MS/MS analysis; type: ADME, organism-based; conditions: in vivo; summary of the method: as §1
[4] = Elimination half life in CD1 mouse at 5 mg/kg, po by LC-MS/MS analysis; type: ADME, organism-based; set-up: dose 5 mg/kg, route oral; conditions: in vivo, read-out: beta t1/2 (converted); summary of the method: as §1
[5] = Chemical stability in simulated gastric fluid after 60 mins; type: physicochemical; conditions: read-out: Stability
Summary of the method: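 Test material incubated in simulated gastric fluid for 60 min; read-out is the percentage of parent compound remaining.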

[6] = Chemical stability in Bronsted and Lewis acid; type: physicochemical

CC1=C2C[C@H]3[C@@H](CCC4=CC(=O)CC[C@@]43C)[C@@H]2CC[C@@]2(C1)O[C@@H]1C[C@H](C)CN(CCOCCO)[C@H]1[C@H]2C
EC50 [1]: > 1000 nM

CC1=C2C[C@H]3[C@@H](CCC4=CC(=O)CC[C@@]43C)[C@@H]2CC[C@@]2(C1)O[C@@H]1C[C@H](C)CN(C)[C@H]1[C@H]2C
EC50 [1]: 400 nM

CC1=C2C[C@H]3[C@@H](CCC4=CC(=O)CC[C@@]43C)[C@@H]2CC[C@@]2(C1)O[C@@H]1C[C@H](C)CN[C@H]1[C@H]2C.Cl
Vd [2]: 18 L/kg
bioavailability [3]: 80%
half-life [4]: 192 min

CC(=O)N1C[C@@H](C)C[C@H]2O[C@]3(CC[C@@H]4C(=C(C)C3)C[C@H]3[C@H]4CCC4=CC(=O)CC[C@@]43C)[C@H](C)[C@@H]21
EC50 [1]: 120 nM

CC1=C2C[C@H]3[C@@H](CCC4=CC(=O)CC[C@@]43C)[C@@H]2CC[C@@]2(C1)O[C@@H]1C[C@H](C)CN(CCNC(=O)CCc3ccccc3)[C@H]1[C@H]2C
EC50 [1]: 20 nM

CC1=C2C[C@H]3[C@@H](CCC4=CC(=O)CC[C@@]43C)[C@@H]2CC[C@@]2(C1)O[C@@H]1C[C@H](C)CN[C@H]1[C@H]2C
EC50 [1]: 200 nM
remaining at 1 h [5]: 98%

C[C@@H]1CN[C@H]2[C@@H](C)[C@@]3(CC[C@H]4[C@@H]5CC=C6C[C@@H](O)CC[C@]6(C)[C@H]5C[C@@]45C[C@]53C)O[C@@H]2C1 [CYCLOPROPYL CYCLOPAMINE]
EC50 [1]: > 2000 nM
Stability [6]: Stable

COCCOCCN1C[C@@H](C)C[C@H]2O[C@]3(CC[C@@H]4C(=C(C)C3)C[C@H]3[C@H]4CCC4=CC(=O)CC[C@@]43C)[C@H](C)[C@@H]21
EC50 [1]: 400 nM

C[C@H]1C[C@H]2O[C@]3(CC[C@H]4[C@@H]5CC=C6C[C@@H](O)CC[C@]6(C)[C@H]5C[C@@]45C[C@]53C)[C@H](C)[C@@H]2N(C(=O)OCC2c3ccccc3-c3ccccc32)C1
Stability [6]: Stable

CC1=C2C[C@H]3[C@@H](CCC4=CC(=O)CC[C@@]43C)[C@@H]2CC[C@@]2(C1)O[C@@H]1C[C@H](C)CN(CCNC(=O)CCCCCNC(=O)CCc3ccccc3)[C@H]1[C@H]2C
EC50 [1]: 10 nM

CC1=C2C[C@H]3[C@@H](CC=C4C[C@@H](O)CC[C@@]43C)[C@@H]2CC[C@]12O[C@@H]1C[C@H](C)CN[C@H]1[C@H]2C [CYCLOPAMINE]
EC50 [1]: 170 nM
remaining at 1 h [5]: 60%

CC1=C2C[C@H]3[C@@H](CC=C4C[C@@H](O)CC[C@@]43C)[C@@H]2CC[C@@]2(C1)O[C@@H]1C[C@H](C)CN[C@H]1[C@H]2C
EC50 [1]: > 2500 nM

CC1=C2C[C@H]3[C@@H](CCC4=CC(=O)CC[C@@]43C)[C@@H]2CC[C@@]2(C1)O[C@@H]1C[C@H](C)CN(CCCl)[C@H]1[C@H]2C
EC50 [1]: > 2500 nM

CC1=C2C[C@H]3[C@@H](CCC4=CC(=O)CC[C@@]43C)[C@@H]2CC[C@@]2(C1)O[C@@H]1C[C@H](C)CN(O)[C@H]1[C@H]2C
EC50 [1]: 800 nM

CC1=C2C[C@H]3[C@@H](CCC4=CC(=O)CC[C@@]43C)[C@@H]2CC[C@@]2(C1)O[C@@H]1C[C@H](C)CN(Cc3ccccc3)[C@H]1[C@H]2C
EC50 [1]: > 2000 nM
